Results as given in ChEMBL document CHEMBL1148024, “Novel inhibitors of fatty acid amide hydrolase” (Bioorg Med Chem Lett, 2007).
pIC50, pKi: −log10 of the molar value. Calls of active or inactive are those of the source. The rule behind the calls is not given here.

Key:
[1] = target: Cannabinoid receptor 2 (Homo sapiens, UniProt P34972); experiment: Displacement of [3H]CP-55940 from CB2 receptor expressed in CHO cells; type: cell-based
[2] = target: Cannabinoid receptor 1 (Homo sapiens, UniProt P21554); experiment: Displacement of [3H]CP-55940 from CB1 receptor expressed in HEK cells; type: cell-based, HEK293
[3] = tested on: Rattus norvegicus; experiment: Antinociceptive effect in rat at 10 mg/kg, iv by thermal escape test; type: functional, organism-based; design: dose 10 mg/kg
Method in brief: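 Rats were dosed iv with test compound at 0.1, 1 and 10 mg/kg, 15 min before exogenous anandamide (1 mg/kg, iv). Antinociception was read in the Hargreaves thermal escape test from 3 to 30 min after anandamide.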

[4] = target: T1, Cytosolic phospholipase A2 (Homo sapiens, UniProt P47712); experiment: Inhibition of cPLA2 activity
T1 sequence (P47712 whole entry): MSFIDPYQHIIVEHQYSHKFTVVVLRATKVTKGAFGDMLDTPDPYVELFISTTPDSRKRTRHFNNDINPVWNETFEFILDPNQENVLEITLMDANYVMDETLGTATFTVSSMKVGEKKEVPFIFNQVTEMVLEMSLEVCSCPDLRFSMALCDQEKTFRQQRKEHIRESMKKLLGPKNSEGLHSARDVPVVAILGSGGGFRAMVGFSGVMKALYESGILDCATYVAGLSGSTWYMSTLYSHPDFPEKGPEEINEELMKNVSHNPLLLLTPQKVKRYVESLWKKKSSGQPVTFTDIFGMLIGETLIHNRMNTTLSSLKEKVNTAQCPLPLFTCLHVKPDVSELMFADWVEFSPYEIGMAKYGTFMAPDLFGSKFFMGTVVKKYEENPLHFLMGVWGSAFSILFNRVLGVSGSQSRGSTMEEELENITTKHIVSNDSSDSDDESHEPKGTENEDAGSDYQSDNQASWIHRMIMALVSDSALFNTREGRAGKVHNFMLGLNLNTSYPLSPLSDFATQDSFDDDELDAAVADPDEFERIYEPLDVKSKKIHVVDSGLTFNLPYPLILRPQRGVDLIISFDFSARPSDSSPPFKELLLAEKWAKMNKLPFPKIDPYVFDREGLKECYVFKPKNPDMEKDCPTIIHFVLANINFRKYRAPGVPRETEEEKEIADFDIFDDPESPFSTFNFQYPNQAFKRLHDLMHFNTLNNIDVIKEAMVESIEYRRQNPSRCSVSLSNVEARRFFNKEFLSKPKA

[5] = target: T2, Fatty-acid amide hydrolase 1 (Homo sapiens, UniProt O00519); experiment: Inhibition of human FAAH expressed in H4 cells; type: cell-based
T2 sequence (O00519 whole entry): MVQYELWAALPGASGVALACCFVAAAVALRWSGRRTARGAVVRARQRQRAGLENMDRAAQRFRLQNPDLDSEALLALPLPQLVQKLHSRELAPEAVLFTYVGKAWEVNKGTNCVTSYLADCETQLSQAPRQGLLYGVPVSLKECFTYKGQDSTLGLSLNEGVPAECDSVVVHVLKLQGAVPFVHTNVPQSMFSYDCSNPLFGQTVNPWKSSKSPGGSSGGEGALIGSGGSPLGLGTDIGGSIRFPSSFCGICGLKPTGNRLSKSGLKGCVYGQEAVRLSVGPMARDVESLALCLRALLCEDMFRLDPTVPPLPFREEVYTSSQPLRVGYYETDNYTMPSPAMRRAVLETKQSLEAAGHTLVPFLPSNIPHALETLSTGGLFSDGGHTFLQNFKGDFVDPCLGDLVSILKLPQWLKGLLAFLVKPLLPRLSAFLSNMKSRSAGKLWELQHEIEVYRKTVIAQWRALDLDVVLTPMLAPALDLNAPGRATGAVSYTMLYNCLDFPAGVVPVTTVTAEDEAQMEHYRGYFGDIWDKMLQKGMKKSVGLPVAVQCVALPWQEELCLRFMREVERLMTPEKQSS
Method in brief: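 Enzyme source: crude membrane homogenates from H4 cells transfected with human FAAH. Activity measured by a modified Omeir et al. method. IC50 taken from a four-parameter logistic fit of dose–response curves.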

[6] = tested on: Rattus norvegicus; experiment: Antinociceptive effect in rat persistent pain model assessed as suppression of formalin-induced paw flinches at 20 mg/kg, iv in presence of SR-141716A; type: functional, organism-based; design: dose 20 mg/kg
Method in brief: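 CB1 antagonist SR141716A was given ip at 3 or 10 mg/kg at -30 min. Test compound (20 mg/kg) followed iv via jugular catheter at -15 min, then subcutaneous paw formalin at 0 min. Paw-flinch frequency was scored in Phase I (acute) and Phase II (persistent). Groups were compared with vehicle by Dunnett's test.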

[7] = tested on: Rattus norvegicus; experiment: Antinociceptive effect in rat persistent pain model assessed as suppression of formalin-induced paw flinches at 20 mg/kg, iv relative to control; type: functional, organism-based; design: dose 20 mg/kg
[8] = tested on: Rattus norvegicus; experiment: Effect on neuropathic pain in rat chung model assessed as reversal of tactile allodynia at 20 mg/kg, iv; type: functional, organism-based; design: dose 20 mg/kg

Chain of Cannabinoid receptor 2 (P34972 whole entry): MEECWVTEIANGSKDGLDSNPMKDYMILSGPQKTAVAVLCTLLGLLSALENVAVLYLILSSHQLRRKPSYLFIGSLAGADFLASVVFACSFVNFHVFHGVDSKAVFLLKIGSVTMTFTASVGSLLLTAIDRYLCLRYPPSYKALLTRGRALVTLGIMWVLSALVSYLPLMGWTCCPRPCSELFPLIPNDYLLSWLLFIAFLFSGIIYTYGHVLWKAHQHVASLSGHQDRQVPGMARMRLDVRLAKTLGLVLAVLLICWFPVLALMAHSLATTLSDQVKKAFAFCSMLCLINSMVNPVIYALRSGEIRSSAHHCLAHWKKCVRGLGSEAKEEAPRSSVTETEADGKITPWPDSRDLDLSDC
Chain of Cannabinoid receptor 1 (P21554 whole entry): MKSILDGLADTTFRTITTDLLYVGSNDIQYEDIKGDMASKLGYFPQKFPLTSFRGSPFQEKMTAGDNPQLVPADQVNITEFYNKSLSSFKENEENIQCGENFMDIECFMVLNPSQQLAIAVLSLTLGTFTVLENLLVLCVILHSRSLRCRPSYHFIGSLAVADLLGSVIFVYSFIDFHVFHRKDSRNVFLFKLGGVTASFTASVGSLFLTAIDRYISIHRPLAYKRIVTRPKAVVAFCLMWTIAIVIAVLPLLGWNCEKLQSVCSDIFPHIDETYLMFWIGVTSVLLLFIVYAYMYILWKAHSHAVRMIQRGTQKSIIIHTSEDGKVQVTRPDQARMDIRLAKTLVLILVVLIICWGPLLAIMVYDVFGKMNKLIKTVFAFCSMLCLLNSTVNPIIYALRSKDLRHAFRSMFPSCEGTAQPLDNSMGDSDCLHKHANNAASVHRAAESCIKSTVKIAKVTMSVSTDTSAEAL

Compound	pIC50 [5]	also measured
Cc1nc(-c2ccccc2)c(-c2ccccc2)n1CCCCCCNC(=O)Oc1ccccc1F	8.70	pKi [1]: 4.55; pKi [2]: 4.64; Activity [3]: inactive; pKi [4]: 4.82; Activity [6]: inactive; Activity [7]: Active; Activity [8]: Active
CCOC(=O)CC(CC)CCCCCn1c(C)nc(-c2ccccc2)c1-c1ccccc1 (centres undefined)	5.00	
Cc1nc(-c2ccc(F)cc2)c(-c2ccc(F)cc2)n1CCCCCCNC(=O)Oc1ccccc1F	8.00	
COC(=O)COc1cccc(-n2cnc(-c3ccccc3)c2-c2ccccc2)c1	5.19	
Cc1nc(-c2ccccc2)c(-c2ccccc2)n1CCCCCC(NC(=O)Oc1ccccc1F)c1ccccc1 (centres undefined)	6.96	
COC(=O)COc1ccc(-n2cnc(-c3ccccc3)c2-c2ccccc2)cc1	6.17	
Cc1nc(-c2ccccc2)c(-c2ccccc2)n1CCCCCCC(=O)N(C)C	6.01	
CCc1nc(-c2ccccc2)c(-c2ccccc2)n1CCCCCCCC(=O)OC	7.51	
CCCCC/C=C\C/C=C\C/C=C\C/C=C\CCCC(=O)NCCO		Activity [3]: inactive
CCOC(=O)CC(CCCCCn1c(C)nc(-c2ccccc2)c1-c1ccccc1)C(C)C (centres undefined)	< 4.00	
CCOC(=O)CC(C)CCCCCn1c(C)nc(-c2ccccc2)c1-c1ccccc1 (centres undefined)	6.89	
Cc1nc(-c2ccccc2)c(-c2ccccc2)n1CCCCCC(NC(=O)Oc1ccccc1F)C(C)C (centres undefined)	6.60	
Cc1nc(-c2ccccc2)c(-c2ccccc2)n1CCCCCCNC(=O)Nc1ccccc1	5.00	
CCCN(CCCCCCn1c(C)nc(-c2ccccc2)c1-c1ccccc1)C(=O)Oc1ccccc1F	< 4.00	
CCOC(=O)CCCOc1ccc(-n2cnc(-c3ccccc3)c2-c2ccccc2)cc1	7.19	
CCOC(=O)CCCCOc1ccc(-n2cnc(-c3ccccc3)c2-c2ccccc2)cc1	< 5.00	
CCOC(=O)CCCCCn1c(CC)nc(-c2ccccc2)c1-c1ccccc1	7.49	
CNC(=O)CCCCCCn1c(C)nc(-c2ccccc2)c1-c1ccccc1	5.77	
Cc1nc(-c2ccc(F)cc2)c(-c2ccc(F)cc2)n1CCCCCCNC(=O)Oc1c(F)cccc1F	7.62	
CCOC(=O)CCCCCCn1c(CC)nc(-c2ccccc2)c1-c1ccccc1	7.96	
CCOC(=O)CCCOc1cccc(-n2cnc(-c3ccccc3)c2-c2ccccc2)c1	7.04	
CNC(=O)NCCCCCCn1c(C)nc(-c2ccccc2)c1-c1ccccc1	< 5.00	
CCOC(=O)CCCCCCn1c(C)nc(-c2ccc(F)cc2)c1-c1ccc(F)cc1	7.19	
Cc1nc(-c2ccccc2)c(-c2ccccc2)n1CCCCCC(C)NC(=O)Oc1ccccc1F (centres undefined)	8.38	
CCN(CCCCCCn1c(C)nc(-c2ccccc2)c1-c1ccccc1)C(=O)Oc1ccccc1F	< 4.00	
Cc1nc(-c2ccccc2)c(-c2ccccc2)n1CCCCCCNC(=O)Oc1ccccc1	8.28	
CCC(CCCCCn1c(C)nc(-c2ccccc2)c1-c1ccccc1)NC(=O)Oc1ccccc1F (centres undefined)	7.52	
